Molecules are shown by their SMILES. In brackets after ≈: the same amount, converted by molar mass.

This is an account of results in ChEMBL document CHEMBL3877325, “Novel salicylanilides from 4,5-dihalogenated salicylic acids: Synthesis, antimicrobial activity and cytotoxicity” (Bioorg Med Chem, 2017).

Data set [1] can be described thus: Selectivity index, ratio of IC50 for human HepG2 cells to MIC for Mycobacterium tuberculosis H37Rv after 21 days. The conditions noted are these: HepG2 cells versus Mycobacterium tuberculosis H37Rv, read-out: Selectivity Index. It counts as toxicity, cell-based. In short, it runs like this: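 HepG2 cells (passages 33-37) seeded at 1 × 10^4 per well and treated next day with 0.1–100 µM in triplicate. After 24 h at 37 °C, 5% CO2, MTS reagent added for 2 h and absorbance read at 490 nm. IC50 taken from viability relative to untreated control, then divided by the 21-day H37Rv MIC.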

In data set [2] the test system is Mycobacterium kansasii. Put plainly: Antimycobacterial activity against Mycobacterium kansasii isolate 235/80 after 7 days by micromethod. The conditions noted are these: isolate 235/80, 168 h. It counts as functional. Put shortly:
(§1)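 MIC in Šula's semisynthetic medium at 37 °C, read after 7, 14 and 21 days. Inoculum is strain dilution 10^-4; 235/80 is a collection strain and 6509/96 a clinical isolate. Compounds are added as DMSO solutions at 500, 250, 125, 62.5, 32, 16, 8, 4, 2, 1 and 0.5 µM. INH (in sterile water) and PAS are the reference drugs.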

In data set [3] the test system is Mycobacterium tuberculosis. Put plainly: Antimycobacterial activity against Mycobacterium tuberculosis H37Rv My 331/88 after 14 days by micromethod. It counts as functional. The conditions noted are these: H37Rv My 331/88, 336 h. Put shortly: (§2)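 MIC micromethod in Šula's semisynthetic medium at 37 °C, read after 14 and 21 days. Compounds added as DMSO solutions at 500 down to 0.5 µM (twofold-type series: 500, 250, 125, 62.5, 32, 16, 8, 4, 2, 1, 0.5 µM). Isoniazid standard given in sterile water.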

Data set [4] has as its system Mycobacterium kansasii. Nature of the data set: Antimycobacterial activity against Mycobacterium kansasii isolate 235/80 after 14 days by micromethod. The class given is functional. The note with it: isolate 235/80, 336 h. Put shortly:
as §1

For data set [5], the system named is Mycobacterium kansasii. Put plainly: Antimycobacterial activity against Mycobacterium kansasii isolate 235/80 after 21 days by micromethod. The class given is functional. The conditions noted are these: isolate 235/80, 504 h. Put shortly:
as §1

For data set [6], the system named is Mycobacterium avium. Nature of the data set: Antimycobacterial activity against Mycobacterium avium My 330/80 after 21 days by micromethod. The class given is functional. The conditions noted are these: My 330/80, 504 h. In short, it runs like this:
(§3)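 M. avium My 330/80 (collection strain) inoculated at 10^-5 dilution into Šula's semisynthetic medium. Compounds added from DMSO solutions at 500, 250, 125, 62.5, 32, 16, 8, 4, 2, 1 and 0.5 µM. MIC determined by micromethod at 37 °C, read after 14 and 21 days.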

Data set [7] has as its system Mycobacterium tuberculosis. Nature of the data set: Antimycobacterial activity against Mycobacterium tuberculosis H37Rv My 331/88 after 21 days by micromethod. It counts as functional. The conditions noted are these: H37Rv My 331/88, 504 h. In short, it runs like this: as §2
In data set [8] the test system is Mycobacterium kansasii. Nature of the data set: Antimycobacterial activity against Mycobacterium kansasii isolate 6509/96 after 21 days by micromethod. The class given is functional. The conditions noted are these: isolate 6509/96, 504 h. Put shortly:
as §1

A short description of data set [9]: Cytotoxicity against human HepG2 cells assessed as reduction in cell viability after 24 hrs by MTS assay. The class given is toxicity, cell-based. Put shortly:
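HepG2 cells (passages 33-37) are grown in MEM with 10% FBS, L-glutamine and non-essential amino acids. They are seeded at 1 × 10^4 cells/well and treated next day with 0.1-100 µM in triplicate for 24 h at 37 °C, 5% CO2. MTS reagent is added for 2 h and A490 read.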
A general note: Tetrazolium dyes change colour on reduction, which living cells bring about.

The test system of data set [10] is Mycobacterium avium. Nature of the data set: Antimycobacterial activity against Mycobacterium avium My 330/80 after 14 days by micromethod. The conditions noted are these: My 330/80, 336 h. It counts as functional. Put shortly:
as §3

Data set [11] relates to Mycobacterium kansasii. Nature of the data set: Antimycobacterial activity against Mycobacterium kansasii isolate 6509/96 after 7 days by micromethod. The class given is functional. The note with it: isolate 6509/96, 168 h. In short, it runs like this: as §1
For data set [12], the system named is Mycobacterium kansasii. Nature of the data set: Antimycobacterial activity against Mycobacterium kansasii isolate 6509/96 after 14 days by micromethod. It counts as functional. The conditions noted are these: isolate 6509/96, 336 h. In short, it runs like this: as §1

As for `O=C(Nc1ccc(Br)cc1)c1cc(Cl)ccc1O`, the selectivity ratio at 504 h in [1] was determined as 0.2. The MIC (commonly the lowest concentration found to suppress growth) was 4 µM (≈ 1.31 µg/mL) in the data set on Mycobacterium kansasii [2]; 8 µM (≈ 2.61 µg/mL) in [3]; 4 µM (≈ 1.31 µg/mL) against Mycobacterium kansasii [4]; 4 µM (≈ 1.31 µg/mL) against Mycobacterium kansasii [5]; 8 µM (≈ 2.61 µg/mL) in the data set with Mycobacterium avium [6]; 16 µM (≈ 5.23 µg/mL) in [7]. Further, the minimal inhibitory concentration (MIC) against Mycobacterium kansasii [8] worked out at 8 µM (≈ 2.61 µg/mL); against Mycobacterium avium [10], 8 µM (≈ 2.61 µg/mL); against Mycobacterium kansasii [11], 4 µM (≈ 1.31 µg/mL); against Mycobacterium kansasii [12], 8 µM (≈ 2.61 µg/mL). In [9], the IC50 (in general, the concentration that gives 50% inhibition) at 24 h was determined as 3.14 µM.
For `O=C(Nc1ccc(Cl)c(Cl)c1)c1ccc(Br)cc1O`, in data set [1], the selectivity ratio at 504 h was 8.84. The MIC in the data set on Mycobacterium kansasii [2] was 4 µM (≈ 1.44 µg/mL); in data set [3], 1 µM (≈ 0.361 µg/mL); against Mycobacterium kansasii [4] it was 4 µM (≈ 1.44 µg/mL); with Mycobacterium kansasii [5], 4 µM (≈ 1.44 µg/mL); in the data set with Mycobacterium avium [6] it was 16 µM (≈ 5.78 µg/mL); in [7], 2 µM (≈ 0.722 µg/mL). The minimum inhibitory concentration (MIC) came out at 8 µM (≈ 2.89 µg/mL) against Mycobacterium kansasii [8], 16 µM (≈ 5.78 µg/mL) in the data set with Mycobacterium avium [10], 4 µM (≈ 1.44 µg/mL) in the data set on Mycobacterium kansasii [11] and 4 µM (≈ 1.44 µg/mL) with Mycobacterium kansasii [12]. For the same compound, the half-maximal inhibitory concentration (IC50) at 24 h in data set [9] was 17.7 µM.
With `O=C(Nc1ccc(Br)cc1)c1cc(Br)c(Cl)cc1O`, in data set [1], the selectivity ratio at 504 h was 2.71. In addition, the minimum inhibitory concentration (MIC) in the data set on Mycobacterium kansasii [2] was determined as 4 µM (≈ 1.62 µg/mL); in [3] it was 2 µM (≈ 0.811 µg/mL); against Mycobacterium kansasii [4], 8 µM (≈ 3.24 µg/mL); in the data set on Mycobacterium kansasii [5], 8 µM (≈ 3.24 µg/mL); in the data set with Mycobacterium avium [6], 32 µM (≈ 13 µg/mL); in data set [7], 4 µM (≈ 1.62 µg/mL). In addition, the MIC was determined as 8 µM (≈ 3.24 µg/mL) against Mycobacterium kansasii [8], 32 µM (≈ 13 µg/mL) in the data set with Mycobacterium avium [10], 8 µM (≈ 3.24 µg/mL) against Mycobacterium kansasii [11] and 8 µM (≈ 3.24 µg/mL) in the data set on Mycobacterium kansasii [12]. For the same compound, the IC50 at 24 h in data set [9] was 10.8 µM.
As for `O=C(Nc1cc(C(F)(F)F)cc(C(F)(F)F)c1)c1ccc(Cl)cc1O`, the selectivity ratio at 504 h in [1] was 2.39. The minimum inhibitory concentration (MIC) stood at 8 µM (≈ 3.07 µg/mL) against Mycobacterium kansasii [2]; 4 µM (≈ 1.53 µg/mL) in data set [3]; 8 µM (≈ 3.07 µg/mL) in the data set with Mycobacterium kansasii [4]; 16 µM (≈ 6.14 µg/mL) against Mycobacterium kansasii [5]; 16 µM (≈ 6.14 µg/mL) against Mycobacterium avium [6]; 4 µM (≈ 1.53 µg/mL) in data set [7]. Moreover, the MIC against Mycobacterium kansasii [8] came to 8 µM (≈ 3.07 µg/mL); in the data set with Mycobacterium avium [10], 16 µM (≈ 6.14 µg/mL); in the data set with Mycobacterium kansasii [11], 8 µM (≈ 3.07 µg/mL); with Mycobacterium kansasii [12], 8 µM (≈ 3.07 µg/mL). In data set [9], the IC50 at 24 h is 9.55 µM.
As to `O=C(Nc1ccc(Cl)c(Cl)c1)c1cc(Br)c(Br)cc1O`, the selectivity ratio at 504 h in data set [1] was 1.99. Besides, the MIC in the data set on Mycobacterium kansasii [2] was determined as 8 µM (≈ 3.52 µg/mL); in [3], 2 µM (≈ 0.88 µg/mL); in the data set on Mycobacterium kansasii [4], 8 µM (≈ 3.52 µg/mL); in the data set with Mycobacterium kansasii [5], 8 µM (≈ 3.52 µg/mL); in the data set with Mycobacterium avium [6], 62.5 µM (≈ 27.5 µg/mL); in data set [7], 4 µM (≈ 1.76 µg/mL). For the same compound, the minimal inhibitory concentration (MIC) against Mycobacterium kansasii [8] amounted to 8 µM (≈ 3.52 µg/mL); in the data set with Mycobacterium avium [10] it was 62.5 µM (≈ 27.5 µg/mL); against Mycobacterium kansasii [11], 8 µM (≈ 3.52 µg/mL); in the data set on Mycobacterium kansasii [12], 8 µM (≈ 3.52 µg/mL). Besides, the 50% inhibitory concentration (IC50) at 24 h in data set [9] was found to be 7.96 µM.
In the case of `O=C(Nc1ccc(C(F)(F)F)cc1)c1ccc(Br)cc1O`, the selectivity ratio at 504 h in [1] was 7.52. Moreover, the minimal inhibitory concentration (MIC) with Mycobacterium kansasii [2] came out at 2 µM (≈ 0.72 µg/mL); in [3], 1 µM (≈ 0.36 µg/mL); against Mycobacterium kansasii [4], 2 µM (≈ 0.72 µg/mL); in the data set on Mycobacterium kansasii [5] it was 4 µM (≈ 1.44 µg/mL); against Mycobacterium avium [6], 8 µM (≈ 2.88 µg/mL); in data set [7], 2 µM (≈ 0.72 µg/mL). In addition, the MIC against Mycobacterium kansasii [8] turned out to be 4 µM (≈ 1.44 µg/mL); against Mycobacterium avium [10], 8 µM (≈ 2.88 µg/mL); in the data set with Mycobacterium kansasii [11], 2 µM (≈ 0.72 µg/mL); in the data set with Mycobacterium kansasii [12], 4 µM (≈ 1.44 µg/mL). Besides, in data set [9], the half-inhibitory concentration (IC50) at 24 h is 15 µM.
`O=C(Nc1ccc(Cl)c(Cl)c1)c1cc(Cl)c(Br)cc1O`: the selectivity ratio at 504 h in data set [1] was found to be 2.76. Also, the minimal inhibitory concentration (MIC) with Mycobacterium kansasii [2] is 8 µM (≈ 3.16 µg/mL); in [3] it was 2 µM (≈ 0.791 µg/mL); in the data set with Mycobacterium kansasii [4], 8 µM (≈ 3.16 µg/mL); in the data set with Mycobacterium kansasii [5], 8 µM (≈ 3.16 µg/mL); against Mycobacterium avium [6], 125 µM (≈ 49.4 µg/mL); in data set [7], 4 µM (≈ 1.58 µg/mL). Also, the minimal inhibitory concentration (MIC) in the data set on Mycobacterium kansasii [8] worked out at 8 µM (≈ 3.16 µg/mL); in the data set on Mycobacterium avium [10], 125 µM (≈ 49.4 µg/mL); against Mycobacterium kansasii [11], 8 µM (≈ 3.16 µg/mL); with Mycobacterium kansasii [12], 8 µM (≈ 3.16 µg/mL). In addition, the IC50 at 24 h in data set [9] is 11.1 µM.
